Results from ChEMBL document CHEMBL1133857, “Beta 3 agonists. Part 1: evolution from inception to BMS-194449” (Bioorg Med Chem Lett, 2001).

Experiments:
[1] = target: Beta-2 adrenergic receptor and beta-3 adrenergic receptor (Homo sapiens) (UniProt P07550+P13945); test: Selectivity as the ratio of Ki of beta-2 adrenergic receptor to the Ki of beta-3 adrenergic receptor.; type: protein assay
Summary of the method: (§1)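 Ki at human β1, β2 and β3 adrenergic receptors measured by binding to membranes prepared from CHO cells transfected with each human receptor. Selectivity is expressed as the ratio of β1 or β2 Ki to β3 Ki.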

[2] = target: T1, Beta-3 adrenergic receptor (Homo sapiens, UniProt P13945); test: Binding affinity against CHO cells transfected with human beta-3 adrenergic receptor in the presence of [125I]iodocyanopindolol; type: cell-based; summary of the method: as §1
Target sequence in this assay (P13945 whole entry): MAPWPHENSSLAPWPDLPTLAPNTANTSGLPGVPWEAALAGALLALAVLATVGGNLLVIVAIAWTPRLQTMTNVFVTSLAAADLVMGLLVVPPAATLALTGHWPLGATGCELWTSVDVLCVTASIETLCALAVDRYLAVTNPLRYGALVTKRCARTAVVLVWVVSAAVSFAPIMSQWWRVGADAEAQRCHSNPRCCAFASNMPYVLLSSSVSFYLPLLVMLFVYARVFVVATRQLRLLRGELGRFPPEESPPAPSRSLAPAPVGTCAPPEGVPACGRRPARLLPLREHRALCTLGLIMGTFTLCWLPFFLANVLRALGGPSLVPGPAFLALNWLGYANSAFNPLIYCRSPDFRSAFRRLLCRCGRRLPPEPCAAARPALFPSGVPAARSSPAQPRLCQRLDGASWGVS

[3] = target: T1, Beta-3 adrenergic receptor; test: Human beta-3 adrenergic receptor agonist activity by measurement of cAMP accumulation levels in CHO membranes expressing human beta-3 receptor.; type: functional, cell membranes
Summary of the method: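 β3 intrinsic activity (% activation) measured in membranes from CHO cells transfected with human β3 adrenergic receptor.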
Target sequence in this assay (P13945 whole entry, looked up): as the sequence (P13945 whole entry) above

[4] = target: Adrenergic receptor beta; ADRB1 & ADRB3 (Homo sapiens) (UniProt P08588+P13945); test: Selectivity measured as the ratio of Ki of Beta-1 Adrenergic receptor to the Ki of Beta-3 Adrenergic receptor; type: protein assay; summary of the method: as §1
Adrenergic receptor beta; ADRB1 & ADRB3 (Homo sapiens), sequence (P08588 whole entry, looked up): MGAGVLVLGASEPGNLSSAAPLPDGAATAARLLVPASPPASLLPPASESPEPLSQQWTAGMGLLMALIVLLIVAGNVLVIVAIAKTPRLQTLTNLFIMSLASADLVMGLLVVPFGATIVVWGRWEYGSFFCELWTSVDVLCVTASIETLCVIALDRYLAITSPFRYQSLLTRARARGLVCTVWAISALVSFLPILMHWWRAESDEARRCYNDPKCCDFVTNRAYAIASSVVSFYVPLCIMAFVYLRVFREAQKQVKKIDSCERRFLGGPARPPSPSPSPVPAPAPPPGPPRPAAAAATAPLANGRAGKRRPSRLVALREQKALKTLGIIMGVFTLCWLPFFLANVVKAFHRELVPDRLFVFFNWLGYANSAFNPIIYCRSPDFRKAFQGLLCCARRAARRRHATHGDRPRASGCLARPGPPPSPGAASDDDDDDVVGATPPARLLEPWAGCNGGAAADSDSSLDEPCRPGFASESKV
Adrenergic receptor beta; ADRB1 & ADRB3 (Homo sapiens), sequence (P13945 whole entry, looked up): as the sequence (P13945 whole entry) above

Cavia porcellus = species: Cavia porcellus; test: Intrinsic activity as the acceleration in contraction of spontaneously beating guinea pig atria relative to that induced by isoproterenol; type: functional
[5] = Response of African green monkeys to lipolysis upon iv injection of compound; type: functional; conditions: Cercopithecidae
Summary of the method: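 Agonist given iv to ketamine-anesthetized African green monkeys. Lipolysis is read as the rise in non-esterified fatty acids, and the ED50 is given in mg/kg. β3 mediation is checked by co-administration with propranolol 0.1 mg/kg.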

[6] = Response of African green monkeys to iv injection measured as beta-1 margin before onset of tachycardia; type: functional, Cercopithecidae
Summary of the method: (§2)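 Agonist given iv to ketamine-anesthetized African green monkeys. A β1 event is the onset of tachycardia, and a β2 event is a decrease in serum K+. Margin = dose producing statistically significant onset of the β1 or β2 event ÷ ED50 for lipolysis.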

[7] = Response of African green monkeys to iv injection measured as beta-2 margin before decrease of serum K; type: functional, Cercopithecidae; summary of the method: as §2

| SMILES | Selectivity [1] | Ki [2] [nM] | Intrinsic activity [3] [%] | Selectivity [4] | Intrinsic activity (Cavia porcellus) [%] | ED50 [5] [mg/kg] | Ratio of dose [6] | Ratio of dose [7] |
| --- | --- | --- | --- | --- | --- | --- | --- | --- |
| COc1cccc(C(Cc2ccccc2)NCC(O)c2ccc(O)c(NS(C)(=O)=O)c2)c1 (stereo unspecified) | 2 | 230 | 99 | 16 | – | – | – | – |
| COC(=O)COc1ccc(CCNCC(O)c2ccc(O)c(NS(C)(=O)=O)c2)cc1 (stereo unspecified) | 0.01 | 3300 | 79 | 0.7 | – | – | – | – |
| COc1ccc(C(C)(NC[C@H](O)c2ccc(O)c(NS(C)(=O)=O)c2)c2ccc(OC)cc2)cc1 | 8 | 20 | 79 | 3 | 79 | – | – | – |
| COc1ccc(CNCC(O)c2ccc(O)c(NS(C)(=O)=O)c2)cc1 (stereo unspecified) | 2 | 1550 | 95 | 22 | – | – | – | – |
| COc1ccc(C(Cc2ccccc2)NCC(O)c2ccc(O)c(NS(C)(=O)=O)c2)cc1OC (stereo unspecified) | 8 | 33 | 105 | 69 | – | – | – | – |
| CS(=O)(=O)Nc1cc(C(O)CNC(Cc2ccccc2)C2CCCCC2)ccc1O (stereo unspecified) | 0.7 | 4300 | 80 | 7 | – | – | – | – |
| Cc1ccc(C(Cc2ccccc2)NCC(O)c2ccc(O)c(NS(C)(=O)=O)c2)cc1C (stereo unspecified) | 3 | 133 | 79 | 43 | – | – | – | – |
| COC(=O)CCCCC(Cc1ccccc1)NCC(O)c1ccc(O)c(NS(C)(=O)=O)c1 (stereo unspecified) | 5 | 570 | 89 | 26 | – | – | – | – |
| COc1ccc(C(Cc2ccccc2)NCC(O)c2ccc(O)c(NS(C)(=O)=O)c2)cc1 (stereo unspecified) | – | – | 99 | – | – | – | – | – |
| COc1ccc(C(NC[C@H](O)c2ccc(O)c(NS(C)(=O)=O)c2)(C(N)=O)c2ccc(OC)cc2)cc1 | 10 | 220 | 106 | 3 | – | – | – | – |
| CS(=O)(=O)Nc1cc([C@@H](O)CNC(c2ccccc2)c2ccccc2)ccc1O | 5 | 5800 | 44 | 5 | – | – | – | – |
| CCCCCC(Cc1ccccc1)NCC(O)c1ccc(O)c(NS(C)(=O)=O)c1 (stereo unspecified) | 0.5 | 320 | 77 | 8 | – | – | – | – |
| COCc1ccc(C(NC[C@H](O)c2ccc(O)c(NS(C)(=O)=O)c2)c2ccc(COC)cc2)cc1 | 13 | 980 | 78 | 46 | – | – | – | – |
| CS(=O)(=O)Nc1cc(C(O)CNCCc2ccccc2)ccc1O (stereo unspecified) | 0.07 | 1100 | 91 | 2 | – | – | – | – |
| COc1ccc(CCNCC(O)c2ccc(O)c(NS(C)(=O)=O)c2)cc1OC (stereo unspecified) | 1 | 550 | 110 | 4 | – | – | – | – |
| CNC(=O)CCCCC(Cc1ccccc1)NCC(O)c1ccc(O)c(NS(C)(=O)=O)c1 (stereo unspecified) | 0.5 | 1600 | 104 | 7 | – | – | – | – |
| CS(=O)(=O)Nc1cc(C(O)CNC(CCCCC(=O)O)Cc2ccccc2)ccc1O (stereo unspecified) | 0.3 | 87000 | 57 | 1 | – | – | – | – |
| CCc1ccc(C(Cc2ccccc2)NCC(O)c2ccc(O)c(NS(C)(=O)=O)c2)cc1CC (stereo unspecified) | 0.5 | 520 | 91 | 6 | – | – | – | – |
| COc1ccc([C@H](Cc2ccccc2)NC[C@H](O)c2ccc(O)c(NS(C)(=O)=O)c2)cc1OC | 6 | 320 | 93 | 63 | – | – | – | – |

| SMILES | Selectivity [1] | Ki [2] [nM] | Intrinsic activity [3] [%] | Selectivity [4] | Intrinsic activity (Cavia porcellus) [%] | ED50 [5] [mg/kg] | Ratio of dose [6] | Ratio of dose [7] |
| --- | --- | --- | --- | --- | --- | --- | --- | --- |
| CC(C)NCC(O)c1ccc(O)c(NS(C)(=O)=O)c1 (stereo unspecified) [SOTERENOL] | 0.6 | 4100 | 109 | 2 | – | – | – | – |
| CS(=O)(=O)Nc1cc(C(O)CNC23CC4CC(CC(C4)C2)C3)ccc1O (stereo unspecified) | 0.04 | 11000 | 110 | 15 | – | – | – | – |
| CN(C)C(=O)c1ccc(C(NC[C@H](O)c2ccc(O)c(NS(C)(=O)=O)c2)c2ccc(C(=O)N(C)C)cc2)cc1 | – | – | 43 | – | – | – | – | – |
| CS(=O)(=O)Nc1cc(C(O)CNC(Cc2ccccc2)Cc2ccccc2)ccc1O (stereo unspecified) | 0.3 | 1500 | – | 6 | – | – | – | – |
| CCC(C)(C)NCC(O)c1ccc(O)c(NS(C)(=O)=O)c1 (stereo unspecified) | 0.03 | 3700 | 125 | 0.3 | – | – | – | – |
| CS(=O)(=O)Nc1cc(C(O)CNC(Cc2ccccc2)c2ccc(Cl)c(Cl)c2)ccc1O (stereo unspecified) | 1 | 414 | 97 | 9 | – | – | – | – |
| COc1ccc(C(NC[C@H](O)c2ccc(O)c(NS(C)(=O)=O)c2)c2ccc(OC)cc2)cc1 | – | – | 100 | – | 85 | – | – | – |
| COc1ccc(C(Cc2ccccc2)NCC(O)c2ccc(O)c(NS(C)(=O)=O)c2)c(OC)c1 (stereo unspecified) | 3 | 70 | 102 | 37 | – | – | – | – |
| CC(NC[C@H](O)c1ccc(O)c(NS(C)(=O)=O)c1)(c1ccc(OC(F)F)cc1)c1ccc(OC(F)F)cc1 | 2 | 81 | 94 | 2 | – | – | – | – |
| CS(=O)(=O)Nc1cc(C(O)CNC(CCCCCO)Cc2ccccc2)ccc1O (stereo unspecified) | 0.5 | 480 | 72 | 10 | – | – | – | – |
| CS(=O)(=O)Nc1cc(C(O)CNC(Cc2ccccc2)c2ccccc2)ccc1O (stereo unspecified) | 3 | – | – | 15 | – | – | – | – |
| CS(=O)(=O)Nc1cc(C(O)CN)ccc1O (stereo unspecified) | 0.1 | 17000 | 93 | 0.6 | – | – | – | – |
| CS(=O)(=O)Nc1cc([C@@H](O)CNC(c2ccc(OC(F)F)cc2)c2ccc(OC(F)F)cc2)ccc1O | 7 | 160 | 77 | 8 | 24 | 0.08 | >6 | >60 |
| CS(=O)(=O)Nc1cc(C(O)CNCCc2ccc(OCC(=O)O)cc2)ccc1O (stereo unspecified) | 0.06 | 49000 | 77 | 2 | – | – | – | – |
| CS(=O)(=O)Nc1cc(C(O)CNCc2ccccc2)ccc1O (stereo unspecified) | 0.25 | 12700 | – | 2 | – | – | – | – |
| CS(=O)(=O)Nc1cc([C@@H](O)CNC(c2ccc(F)cc2)c2ccc(F)cc2)ccc1O | 2 | 2800 | 70 | 3 | 48 | – | – | – |
| C[C@H](Cc1ccc(OCC(=O)O)cc1)NC[C@H](O)c1cccc(Cl)c1 | – | – | 67 | – | – | – | – | – |
| COc1ccc(CCNCC(O)c2ccc(O)c(NS(C)(=O)=O)c2)cc1 (stereo unspecified) | 0.3 | 480 | 93 | 4 | – | – | – | – |
| COc1ccc([C@@H](Cc2ccccc2)NC[C@H](O)c2ccc(O)c(NS(C)(=O)=O)c2)cc1OC | 6 | 11 | 112 | 63 | – | 0.03 | <3 | 3 |
